The source made the active and inactive calls. The rule behind the calls is not given here.
Experiments:
[1] = target: T1, Histone-lysine N-methyltransferase EHMT2 (Homo sapiens) (UniProt Q96KQ7); experiment: Inhibition of G9a in human MOLT-16 cells assessed as decrease in […] levels after 72 hrs by Western blot analysis; type: cell-based
T1 sequence (whole entry): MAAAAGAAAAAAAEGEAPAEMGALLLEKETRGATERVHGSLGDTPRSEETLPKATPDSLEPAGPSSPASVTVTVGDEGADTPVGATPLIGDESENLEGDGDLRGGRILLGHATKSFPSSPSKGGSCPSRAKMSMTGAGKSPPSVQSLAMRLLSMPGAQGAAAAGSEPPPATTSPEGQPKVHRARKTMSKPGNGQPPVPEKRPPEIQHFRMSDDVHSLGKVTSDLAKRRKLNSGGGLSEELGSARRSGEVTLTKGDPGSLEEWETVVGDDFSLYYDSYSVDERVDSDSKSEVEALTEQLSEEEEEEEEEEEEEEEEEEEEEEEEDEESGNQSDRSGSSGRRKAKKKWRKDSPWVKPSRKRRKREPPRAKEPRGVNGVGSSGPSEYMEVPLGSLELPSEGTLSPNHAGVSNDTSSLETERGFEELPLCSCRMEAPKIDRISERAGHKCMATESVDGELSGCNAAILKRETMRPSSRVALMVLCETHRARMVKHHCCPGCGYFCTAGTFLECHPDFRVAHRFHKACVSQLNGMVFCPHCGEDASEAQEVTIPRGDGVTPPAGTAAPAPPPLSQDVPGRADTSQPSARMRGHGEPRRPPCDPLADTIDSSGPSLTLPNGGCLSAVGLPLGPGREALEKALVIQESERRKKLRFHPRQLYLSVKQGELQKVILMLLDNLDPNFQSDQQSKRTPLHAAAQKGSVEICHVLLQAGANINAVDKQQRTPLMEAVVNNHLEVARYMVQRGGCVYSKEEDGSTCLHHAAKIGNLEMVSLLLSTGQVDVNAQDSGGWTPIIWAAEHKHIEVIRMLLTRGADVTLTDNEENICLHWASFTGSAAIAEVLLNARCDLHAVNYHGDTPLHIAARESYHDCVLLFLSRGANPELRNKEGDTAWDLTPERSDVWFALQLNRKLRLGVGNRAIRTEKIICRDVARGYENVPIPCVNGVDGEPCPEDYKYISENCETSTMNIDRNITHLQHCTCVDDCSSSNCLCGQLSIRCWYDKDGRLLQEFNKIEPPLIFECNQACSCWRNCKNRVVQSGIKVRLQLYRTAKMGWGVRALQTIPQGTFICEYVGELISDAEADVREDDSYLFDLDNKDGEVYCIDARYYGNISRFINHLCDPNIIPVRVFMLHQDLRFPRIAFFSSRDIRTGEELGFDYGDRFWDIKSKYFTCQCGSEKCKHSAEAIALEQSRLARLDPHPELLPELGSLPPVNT
Procedure, shortened: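 MOLT-16 T-ALL cells treated 3 days with compound over a concentration range and lysed. Lysates normalized and immunoblotted for H3K9me2, total H3 and G9a.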

MOLT-16 = experiment: Antiproliferative against human MOLT-16 cells after 5 days by Cell-Titer Glo assay; type: functional, cell-based; settings: MOLT-16, 120 h
Procedure, shortened: (§1)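 ATCC tumor lines were grown in their recommended media with 10% FBS and STR-authenticated. Cells were exposed to compound for the stated number of days. Viable cells were read by CellTiter-Glo endpoint. Inhibition was the ratio of treated to untreated wells, with cell-free wells set as 100% inhibition. The EC50 was taken from the dose response.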

RS4-11 = experiment: Antiproliferative against human RS4-11 cells after 5 days by Cell-Titer Glo assay; type: functional, cell-based; settings: RS4-11, 120 h; procedure, shortened: as §1
OPM-2 = experiment: Antiproliferative against human OPM-2 cells after 5 days by Cell-Titer Glo assay; type: functional, cell-based; settings: OPM-2, 120 h; procedure, shortened: as §1
L-363 = experiment: Antiproliferative against human L-363 cells after 5 days by Cell-Titer Glo assay; type: functional, cell-based; settings: L-363, 120 h; procedure, shortened: as §1
KMS-12-BM = experiment: Antiproliferative against human KMS-12-BM cells after 5 days by Cell-Titer Glo assay; type: functional, cell-based; settings: 120 h; procedure, shortened: as §1
KMS-11 = experiment: Antiproliferative against human KMS-11 cells after 5 days by Cell-Titer Glo assay; type: functional, cell-based; settings: KMS-11, 120 h; procedure, shortened: as §1
HL-60 [2] = experiment: Antiproliferative against human HL-60 cells after 5 days by Cell-Titer Glo assay; type: functional, cell-based; settings: HL-60, 120 h; procedure, shortened: as §1
NCI-H929 = experiment: Antiproliferative against human NCI-H929 cells after 5 days by Cell-Titer Glo assay; type: functional, cell-based; settings: NCI-H929, 120 h; procedure, shortened: as §1
HT-1080 = experiment: Antiproliferative against human HT-1080 cells after 5 days by Cell-Titer Glo assay; type: functional, cell-based; settings: HT-1080, 120 h; procedure, shortened: as §1
DU-145 = experiment: Antiproliferative against human DU-145 cells after 5 days by Cell-Titer Glo assay; type: functional, cell-based; settings: DU-145, 120 h; procedure, shortened: as §1
LN-229 = experiment: Antiproliferative against human LN-229 cells after 5 days by Cell-Titer Glo assay; type: functional, cell-based; settings: LN-229, 120 h; procedure, shortened: as §1
NCI-H2009 = experiment: Antiproliferative against human NCI-H2009 cells after 5 days by Cell-Titer Glo assay; type: functional, cell-based; settings: NCI-H2009, 120 h; procedure, shortened: as §1
Calu-1 = experiment: Antiproliferative against human Calu-1 cells after 5 days by Cell-Titer Glo assay; type: functional, cell-based; settings: Calu-1, 120 h; procedure, shortened: as §1
Calu-6 = experiment: Antiproliferative against human Calu-6 cells after 5 days by Cell-Titer Glo assay; type: functional, cell-based; settings: Calu-6, 120 h; procedure, shortened: as §1
NCI-H441 = experiment: Antiproliferative against human NCI-H441 cells after 5 days by Cell-Titer Glo assay; type: functional, cell-based; settings: NCI-H441, 120 h; procedure, shortened: as §1
SK-N-MC = experiment: Antiproliferative against human SK-N-MC cells after 7 days by Cell-Titer Glo assay; type: functional, cell-based; settings: 168 h; procedure, shortened: as §1
ZR-75-30 = experiment: Antiproliferative against human ZR-75-30 cells after 7 days by Cell-Titer Glo assay; type: functional, cell-based; settings: ZR-75-30, 168 h; procedure, shortened: as §1
Daoy = experiment: Antiproliferative against human Daoy cells after 7 days by Cell-Titer Glo assay; type: functional, cell-based; settings: 168 h; procedure, shortened: as §1
[3] = Antiproliferative against human TC71 cells after 7 days by Cell-Titer Glo assay; type: functional, cell-based; settings: TC-71, 168 h; procedure, shortened: as §1
IMR-32 = experiment: Antiproliferative against human IMR-32 cells after 7 days by Cell-Titer Glo assay; type: functional, cell-based; settings: IMR-32, 168 h; procedure, shortened: as §1
MV4-11 = experiment: Inhibition of cell viability in human MV4-11 cells after 14 days by trypan blue exclusion assay; type: functional, cell-based; settings: time 14.0 day
Procedure, shortened: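 MV4;11 cells treated 14 days with compound over a concentration range. Viability scored by trypan blue exclusion; parallel proliferation read by CellTiter-Glo.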

HL-60 [4] = experiment: Antiproliferative activity against human HL-60 cells after 14 days by Cell-titer Glo assay; type: functional, cell-based; settings: time 14.0 day
Procedure, shortened: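 Leukemia cells (MV4;11 or HL-60) in medium with 10% FBS were treated with a dose range of compound for 14 days. Proliferation was read by CellTiter-Glo endpoint, with inhibition set against untreated controls and cell-free wells as 100% inhibition. Viability was also measured in parallel by trypan blue exclusion.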

inhibition [1] | EC50 (MOLT-16) | EC50 (RS4-11) | EC50 (HL-60 [2]) | EC50 (NCI-H929) | EC50 (HT-1080) | EC50 (DU-145) | EC50 (NCI-H2009) | EC50 (Calu-1) | EC50 (Calu-6) | EC50 (NCI-H441) | EC50 (SK-N-MC) | Compound | EC50 (OPM-2) | EC50 (L-363) | EC50 (KMS-12-BM) | EC50 (KMS-11) | EC50 (LN-229) | EC50 (ZR-75-30) | EC50 (Daoy) | EC50 [3] | other results
Active | 0.2 µM | 3.1 µM | 6.5 µM | 4.6 µM | 0.5 µM | 0.7 µM | 3.9 µM | 1.3 µM | 1.5 µM | 8.7 µM | 0.2 µM | COc1cc2c(NC3CCN(C(C)C)CC3)nc(C3CCCCC3)nc2cc1OCCCN1CCCC1 | 5.6 µM | 3.9 µM | 4.4 µM | 4 µM | 0.5 µM | 1.2 µM | 0.1 µM | 0.6 µM | EC50 (IMR-32): > 10 µM
Active | > 10 µM | > 10 µM | > 10 µM | > 10 µM | > 10 µM | > 10 µM | > 10 µM | > 10 µM | > 10 µM | > 10 µM | > 10 µM | COc1cc2c(cc1OCCCN1CCCC1)N=C(N)C21CCC1 | > 10 µM | > 10 µM | > 10 µM | > 10 µM | > 10 µM | > 10 µM | > 10 µM | > 10 µM | inhibition (MV4-11): Active; Activity (HL-60 [4]): Active; EC50 (IMR-32): > 10 µM

Source: ChEMBL document CHEMBL5674869, “The Histone Methyltransferase Inhibitor A-366 Uncovers a Role for G9a/GLP in the Epigenetics of Leukemia” (PLoS One, 2015)
